# Source: PubChem (Sanford-Burnham Center for Chemical Genomics)
# bIAP activator = increases bovine intestinal alkaline phosphatase activity; AID 1016; 0.17% of 200,000 active; purified bovine IAP, CDP-star luminescence, 30 min; stronger effect = higher value; fold of DMSO-control signal, blank-subtracted; activation factor at 20 µM;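 active means activation factor of 2 or more at 20 µM, a signal rise over negative controls twice the positive control's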
# hIAP act = increases human intestinal alkaline phosphatase activity. activation factor at 10 µM. P09923. purified human IAP, CDP-Star luminescence, 30 min; stronger effect = higher value; 1 = vehicle-only enzyme, 0 = enzyme-free background. 0.16% of 330,000 active;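 active means activation factor of the enzyme at least 2-fold when tested at 20 µM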
# Target sequence (P09923 whole entry, looked up): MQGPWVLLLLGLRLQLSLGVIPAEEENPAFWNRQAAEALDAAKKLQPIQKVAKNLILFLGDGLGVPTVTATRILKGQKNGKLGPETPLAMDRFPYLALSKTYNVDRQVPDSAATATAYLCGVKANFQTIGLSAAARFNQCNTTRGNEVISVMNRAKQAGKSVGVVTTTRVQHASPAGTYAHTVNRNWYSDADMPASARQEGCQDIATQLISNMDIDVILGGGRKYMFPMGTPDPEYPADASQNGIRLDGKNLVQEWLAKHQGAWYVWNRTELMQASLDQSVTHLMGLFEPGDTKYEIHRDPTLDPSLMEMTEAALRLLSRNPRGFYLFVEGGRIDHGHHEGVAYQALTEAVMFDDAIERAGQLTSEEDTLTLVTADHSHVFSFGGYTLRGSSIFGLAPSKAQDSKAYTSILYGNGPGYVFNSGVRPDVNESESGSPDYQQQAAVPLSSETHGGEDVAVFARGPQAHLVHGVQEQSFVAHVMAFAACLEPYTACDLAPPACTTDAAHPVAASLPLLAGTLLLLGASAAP
# hIAP block = human IAP inhibition | AID 2544 | 0.12% of 330,000 active | inhibition, % at 10 µM | P09923 | purified IAP, CDP-Star luminescence, 30 min;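 active means inhibition reaching a set limit with compound at 10 µM in the primary screen, cut at about 35% in these data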;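 further: plate controls were DMSO wells with enzyme for no effect and no-enzyme buffer wells for full effect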
# mIAP inh = mouse IAP inhibition; purified mouse IAP, CDP-Star luminescence, 30 min; 0.2% of 330,000 active; inhibition, % at 10 µM;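 active means inhibition of at least 40% at 10 µM in the primary screen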;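 further: plate controls were DMSO with enzyme for no effect and no enzyme wells for full effect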
# mIAP activ = increases mouse intestinal alkaline phosphatase activity | muIAP, CDP-Star luminescence, 30 min; stronger effect = higher value; 1 = vehicle-only enzyme signal, 0 = enzyme-free wells | activation factor at 10 µM | AID 2805 | 0.24% of 330,000 active;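 active means activation factor of at least 2 at 20 µM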
#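 System: Mouse IAP enzyme | Also added: CDP-Star substrate | Dosing: Compounds dispensed in DMSO | Schedule: 30 min enzyme-substrate-compound incubation at room temperature | Technique: Chemiluminescence readout | Control set: DMSO-only wells and no-enzyme negative control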
# bIAP inh = blocks bovine intestinal alkaline phosphatase activity; inhibition, % at 20 µM; AID 1019; 190,000 tested, under 10 active; purified bovine IAP, CDP-star luminescence, 30 min;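 active means over 50% inhibition of intestinal alkaline phosphatase at 20 µM in the single-dose screen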
#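 Assay system – bovine IAP enzyme · Quantity – bovine IAP at 1/65,000,000 final dilution · Detection – CDP-star luminescence signal · Times – 30 min reaction at room temperature · Also added – CDP-star substrate at 30 µM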
# mIAP inh conf = mouse IAP inhibition confirmation. shares compounds with mIAP inh. purified mouse IAP, CDP-Star luminescence, 30 min. inhibition, % at 10 µM. 4.7% of 11,000 active;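 active means inhibition of at least 40% at 10 µM in either of the two replicates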;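 further: plate controls were DMSO wells with enzyme for no effect and buffer wells lacking enzyme for full effect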
# Active calls of the source: *; i = inactive; / = no result shown. This is a sample that favours compounds with a hit; in the whole collection about 0.72% have one here.
SMILES,bIAP activator,hIAP act,hIAP block,mIAP inh,mIAP activ,bIAP inh,mIAP inh conf
NC(=O)CC1Nc2cccc3cccc(c23)NC1=O (stereo unspecified),0.9,1.2,-17,41*,0.59,5,50*
Cc1ccc(CNC(=O)COC(=O)c2cccc(S(=O)(=O)N3CCCCC3)c2)cc1,/,0.99,1,4,0.96,/,/
Cc1cccc(NC(=O)NC2CCCc3ccccc32)c1 (stereo unspecified),/,0.93,7,-168,2.7*,/,-236
Cc1c(N2C(=O)/C(=C\c3ccccc3O)SC2=S)c(=O)n(-c2ccccc2)n1C,/,0.87,13,14,0.86,/,/
COc1ccc(S(=O)(=O)N2CCOCC2)cc1NC(=O)c1cc2ccccc2o1,/,1.1,-10,4,0.96,/,/
O=C(Nc1ccc(Cl)c(Cl)c1)Nc1cc(S(=O)(=O)N2CCOCC2)ccc1N1CCCC1,0.8,1.4,-43,-212,3.1*,25,-153
CCN(CC)S(=O)(=O)c1cccc(NC(=O)CC2CCCC2)c1,/,1.1,-7,-2,1,/,/
Cc1cc(=O)oc(C)c1C(=O)NNC(=O)C1(C)CC1Br (stereo unspecified),/,1.1,-8,-8,1.1,/,/
CCN(C1=NS(=O)(=O)c2ccccc21)N(CC)S(=O)(=O)c1ccc(C)cc1,0.9,1,-4,21,0.79,9,/
N#Cc1c2c(c(NCc3ccco3)n3c1nc1ccccc13)CCC2,0.9,1.1,-11,50*,0.49,12,57*
O=C(O)CNS(=O)(=O)c1ccc2c3c(cccc13)C(=O)N2,/,1.1,-10,48*,0.52,/,49*
Cc1ccc(C(=O)NNC(=O)c2csc(N3CCOCC3)n2)o1,/,1.9,-90,13,0.87,/,/
CCOc1cc(/C=C2/C(=O)NN(c3cccc(Cl)c3)C2=O)ccc1O,/,0.67,33,16,0.83,/,/
COc1ccc(S(=O)(=O)N(C)C[C@H]2Oc3ccc(NC(=O)NC4CCCCC4)cc3C(=O)N([C@H](C)CO)C[C@@H]2C)cc1,/,0.94,6,-373,4.7*,/,-174
O=C(/C=C/c1ccco1)NC(=S)Nc1ccccc1O,1.1,0.89,11,46*,0.55,-6,54*
Cc1cccc(N2CSC3=C(C#N)C(c4ccc(C)o4)CC(=O)N3C2)c1 (stereo unspecified),1,1.1,-5,58*,0.42,-1,63*
CCCCc1ccc(NC(=O)CSc2nc(=O)n(CCCN3CCOCC3)c3c2CCC3)cc1,/,1.1,-10,1,0.99,/,/
O=[N+]([O-])c1ccc(C(O)C[n+]2ccccc2)cc1 (stereo unspecified),/,0.72,28,6,0.94,/,/
CCCCn1c(=N)n(CC(=O)c2ccco2)c2ccccc21,0.8,0.88,12,-7,1.1,18,/
CNc1c(NS(=O)(=O)c2ccc3c(c2)CCCC3)c(=O)oc2ccccc12,/,0.99,1,-1,1,/,/
CCC(C(=O)NCCC(C)C)n1ccc2cc(S(=O)(=O)N3CCCCC3)ccc21 (stereo unspecified),/,1.1,-14,-170,2.7*,/,-159
O=C1N=c2ccccc2=C1c1sc(=S)n(NC(=O)c2ccccc2)c1O,/,1.3,-25,64*,0.36,/,64*
C[C@H](NC(=O)c1[nH]cnc1C(=O)Nc1ccon1)c1ccccc1,/,1.8,-80,15,0.85,/,/
Cc1cc(C)cc(NC(=O)Nc2ccccc2N2CCCCC2)c1,/,1.1,-12,-227,3.3*,/,-112
CCOC(=O)CN1C(=O)/C(=C2\SC(=S)N(NC(=O)c3cccnc3)C2=O)c2ccccc21,/,0.85,15,52*,0.48,/,53*
Cc1cc(O)c2c(c1O)C(=O)[C@]13C(=C2O)C(=O)[C@@H]2[C@@H](O)[C@H]1[C@@H]1[C@H](O)[C@H]3C(=O)C3=C(O)c4c(O)cc(C)c(O)c4C(=O)[C@]312,/,0.95,5,47*,0.53,/,41*
